# From ChEMBL document CHEMBL1122506, “Cardiac-slowing amidines containing the 3-thioindone group. Potential antianginal agents” (1983)
# Assays:
# Canis familiaris [1] = organism: Canis familiaris; assay: Cardiac slowing index was measured for potency and efficacy; format: functional, Canis lupus familiaris
# Summary of the method: (§1)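 Triazine tachycardia in conscious dogs: carotid artery and jugular vein catheterized with heparinized saline; 18 h after surgery, triazine vasodilator U20388 12 mg/kg po; about 1 h later, dog in sling with arterial pressure and ECG monitored. Test agent infused iv at 0.8 (mg/kg)/min to 30 mg/kg total. D50 = dose giving 50% of maximal slowing in that animal; ΔHR50 = heart-rate change at D50; CS index = %ΔHR50/D50.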
# Canis familiaris [2] = assay: Dose required to achieve 50 % of maximal cardiac slowing in triazine tachycardia test in conscious dog; format: functional, Canis lupus familiaris; summary of the method: as §1
# Canis familiaris [3] = organism: Canis familiaris; assay: Relative activity (fraction of the most active compound 24) was determined; format: functional, Canis lupus familiaris
# Canis familiaris [4] = assay: Change in heart rate at the above D50 dose in conscious dogs; format: functional, Canis lupus familiaris; summary of the method: as §1
# Canis familiaris [5] = organism: Canis familiaris; assay: Percent decrease from initial heart rate (percent delta HR50/HR0 x 100) in dogs; format: functional, Canis lupus familiaris; summary of the method: as §1
# Canis familiaris [6] = assay: Myocardial depression rating in anesthetized, ganglion-blocked dog; Weak activity.
# Canis familiaris [7] = assay: Myocardial depression in anesthetized, ganglion-blocked dog; Moderate activity.
SMILES,CS index (Canis familiaris [1]),D50 (Canis familiaris [2]) [mg/kg],Relative activity (Canis familiaris [3]),Delta HR50 (Canis familiaris [4]) [beats min-1],Delta HR50 (Canis familiaris [5]) [%],MD (Canis familiaris [6]),MD (Canis familiaris [7])
COc1ccc2[nH]cc(SCC/N=C3\CCCN3C)c2c1,7.7,2.3,0.24,-39,17.8,2,–
Cc1[nH]c2ccccc2c1SCCNC1=NCCN1C,7.5,2.6,0.23,-37,19.5,2.5,–
CN1CCC/C1=N\CCSc1cn(CC2CC2)c2ccccc12,18.2,1.4,0.57,-60,25.5,2.5,–
C=CCCn1cc(SCC/N=C2\CCCN2C)c2ccccc21,14.7,1.1,0.46,-33,16.2,–,3
C#CCn1cc(SCC/N=C2\CCCN2C)c2ccccc21,19.6,1.1,0.61,-46,21.6,2.5,–
C#CCn1cc(CC/N=C2/CCCN2C)c2ccccc21,14.9,1.5,0.46,-47,22.3,–,3
CN1CCC/C1=N/CCc1cn(Cc2ccccc2)c2ccccc12,9.3,2.6,0.29,-52,24.3,–,–
CN1CCC/C1=N\CCCCSc1c[nH]c2ccccc12,10,2,0.31,-42,20,–,3
CN1CCC/C1=N\CCSc1cn(Cc2ccccc2)c2ccccc12,–,–,–,–,–,–,3
CN1CCCN=C1NCCSc1c[nH]c2ccccc12,3.1,6.4,0.1,-38,20,–,–
CN1CCCC/C1=N\CCSc1c[nH]c2ccccc12,7.5,3,0.23,-51,22.4,2.5,–
C=C(C)Cn1cc(SCC/N=C2\CCCN2C)c2ccccc21,4.5,4.4,0.14,-42,20,2.5,–
C=CCN1CCC/C1=N\CCSc1c[nH]c2ccccc12,17.7,0.7,0.55,-22,12.4,–,–
CCc1ccc2[nH]cc(SCC/N=C3\CCCN3C)c2c1,1.8,8.6,0.06,-21,15.5,–,–
CN1CCC/C1=N/CCCSc1c[nH]c2ccccc12,5.4,3.8,0.17,-46,20.4,–,3
C#CCn1c(C)c(SCC/N=C2\CCCN2C)c2ccccc21,3.4,5.5,0.11,-20,18.5,–,–

SMILES,CS index (Canis familiaris [1]),D50 (Canis familiaris [2]) [mg/kg],Relative activity (Canis familiaris [3]),Delta HR50 (Canis familiaris [4]) [beats min-1],Delta HR50 (Canis familiaris [5]) [%],MD (Canis familiaris [6]),MD (Canis familiaris [7])
CN1CCC/C1=N\CCSc1cn(C2C=CCCC2)c2ccccc12 (stereo not drawn),10.9,1.9,0.34,-52,20.8,–,3.5
CCN1CC(CC/N=C2\CCCN2C)c2ccccc21 (stereo not drawn),5.6,3.3,0.17,-45,18.4,2,–
CN1CCN=C1NCCSc1c[nH]c2ccccc12,6.9,2.9,0.22,-38,19.9,2,–
CN1CCN=C1NCCc1c[nH]c2ccccc12,2.1,9.7,0.06,-47,20.5,2,–
C=CCn1cc(SCC/N=C2\CCCN2C)c2ccccc21,22.2,1,0.69,-52,22.2,2,–
C=CCn1cc(CC/N=C2/CCCN2C)c2ccccc21,12.2,1.2,0.38,-26,14.7,–,–
CN1CCC/C1=N\CCSc1c[nH]c2ccc(Cl)cc12,4.6,3.5,0.14,-32,16.2,2,–
CC(=NCCSc1c[nH]c2ccccc12)N(C)C,11.5,2,0.36,-50,23,2,–
CN1CCC/C1=N/CCc1c[nH]c2ccccc12,4.7,3.4,0.15,-28,16,2,–
c1ccc2c(SCCNC3=NCCC3)c[nH]c2c1,6.2,3.7,0.19,-51,23,–,–
CN1CCC/C1=N\CCSc1cn(Cc2ccco2)c2ccccc12,8.6,2.6,0.27,-42,22.4,–,3.5
CN1CCC/C1=N\CCSc1cn(C2CCCC2)c2ccccc12,7.8,2.7,0.24,-40,21,–,3
c1ccc(N2CCC/C2=N\CCSc2c[nH]c3ccccc23)cc1,32,0.6,1,-40,19.2,2.5,–
CC(CSc1c[nH]c2ccccc12)/N=C1\CCCN1C (stereo not drawn),8.9,2.7,0.28,-46,24,–,3.5
CN1CCCCC/C1=N\CCSc1c[nH]c2ccccc12,1.3,14.1,0.04,-38,18.5,–,–
